Assay results from different studies.
Each line is one published result; the experiments were not run side by side.
Effect on: metabolic stability

| Structure (SMILES) | species | medium | tested at | time | pH | setting | scaled CLint [mL/min/kg] |
| --- | --- | --- | --- | --- | --- | --- | --- |
| Cc1cc(NC(=O)Cc2ccc(F)c(C#N)c2)n(CC2CCCCC2)n1 | mouse | liver microsomes |  |  |  |  | 2970 |
| Cc1ccc(-c2nc3ccccc3s2)cc1NC(=O)c1cc([N+](=O)[O-])c(N2CCN(C)CC2)cc1Cl | CD-1 mouse | liver microsomes | 1 µM | 1 h | pH 7.4 |  | 105 |
| CCCN(C)Cc1cc(-c2[nH]c3cccc(F)c3c(=O)c2C)ccc1Cc1ccc(OC(F)(F)F)cc1 | mouse | liver microsomes |  |  |  |  | 1570 |
| COc1cc(C2Oc3cc([C@H]4Oc5cc(O)cc(O)c5C(=O)[C@@H]4O)ccc3OC2CO)ccc1O (stereo partly drawn) | mouse | liver microsomes | 1 µM |  |  |  | 66.5 |
| O=c1ccc2ccc(O)cc2o1 | mouse | liver S9 | 2 µM |  | pH 7.4 |  | 2120 |
| O=C(c1ccc(F)cc1)C1CCN(CCn2c(=O)[nH]c3ccccc3c2=O)CC1 | mouse | liver microsomes |  |  |  |  | 376 |
| O=C(Nc1cncc(-c2nc3ccccc3o2)c1)c1ccc(N2CCNCC2)c([N+](=O)[O-])c1 | CD-1 mouse | liver microsomes | 1 µM | 1 h | pH 7.4 |  | 10 |
| CN[C@@H]1CCN(c2ccc(Nc3cc(NC4CC4)n4ncc(C#N)c4n3)cc2NC(C)=O)C1 | male CD-1 mouse | hepatocytes | 1 µM |  |  | serum-free | 126 |
| Cc1ccc(F)c2cc(C(=O)N[C@@H]3CCC[C@H](N4CCN(C)C(=O)C4)C3)[nH]c12 | mouse | hepatocytes | 0.5 µM | 1 h |  |  | 164 |
| CCOc1c(O)cc(Br)c2c1CN1CCc3cc(OCC(F)F)c(O)cc3[C@@H]1C2 | mouse | liver S9 | 2 µM |  | pH 7.4 |  | 1040 |
| Cc1ccc(F)c2cc(C(=O)N[C@@H]3CCC[C@H](N4CCN(S(C)(=O)=O)CC4)C3)[nH]c12 | mouse | hepatocytes | 0.5 µM | 1 h |  |  | 328 |
| Cc1ccc(-c2nc3ccccc3s2)cc1NC(=O)c1cc([N+](=O)[O-])c(F)cc1F | CD-1 mouse | liver microsomes | 1 µM | 1 h | pH 7.4 |  | 52 |
| Cc1ccc(F)c2cc(C(=O)N[C@@H]3CCC[C@H](c4ccncc4)C3)[nH]c12 | mouse | hepatocytes | 0.5 µM | 1 h |  |  | 399 |
| CC(=O)Nc1cc(Nc2cc(NC3CC3)n3ncc(C#N)c3n2)ccc1N(C)C[C@@H]1CCCN1 | male CD-1 mouse | hepatocytes | 1 µM |  |  | serum-free | 171 |
| Cc1cc(Cl)c(Cl)cc1NC(=O)c1ccc(N2CCNCC2)c([N+](=O)[O-])c1 | CD-1 mouse | liver microsomes | 1 µM | 1 h | pH 7.4 |  | 21 |
